Screens deposited in PubChem by several laboratories.
TDP2 inh = TDP2 (human) inhibition, absorbance primary screen. O95551. recombinant TDP2, T5PNP hydrolysis, p-nitrophenol absorbance 415 nm. inhibition, % at 12.8 µM. actives 0.34% (n = 370,000). AID 720702;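 active means inhibition above the mean of all tested compounds plus 3 SD, set per campaign, cut at about 25% in these data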;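 further: 0% = DMSO with enzyme and 100% = buffer with substrate but no TDP2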
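System: recombinant human TDP2 / Amount: 120 nM TDP2 per well / Also added: 5 mM T5PNP chromogenic substrate / Doses: 12.8 µM single point, 1% DMSO / Incubation: 2 h at 37 °C / Detection: p-Nitrophenol epi absorbance / Evaluation: % inhibition relative to enzyme-containing and enzyme-free wells / Repeats: singlicate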
UCH37 inh = inhibitors of human deubiquitinating enzyme UCH37. inhibition, % (concentration not given with the values). purified proteasome/UCH37, Ub-AMC cleavage fluorescence. actives 0.33% (n = 330,000);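 active means mean inhibition over replicate wells above about 20%, limit read from the data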;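 further: 0% = compound-free wells with enzyme and 100% = wells lacking proteasome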
Target sequence (Q9Y5K5 whole entry, looked up): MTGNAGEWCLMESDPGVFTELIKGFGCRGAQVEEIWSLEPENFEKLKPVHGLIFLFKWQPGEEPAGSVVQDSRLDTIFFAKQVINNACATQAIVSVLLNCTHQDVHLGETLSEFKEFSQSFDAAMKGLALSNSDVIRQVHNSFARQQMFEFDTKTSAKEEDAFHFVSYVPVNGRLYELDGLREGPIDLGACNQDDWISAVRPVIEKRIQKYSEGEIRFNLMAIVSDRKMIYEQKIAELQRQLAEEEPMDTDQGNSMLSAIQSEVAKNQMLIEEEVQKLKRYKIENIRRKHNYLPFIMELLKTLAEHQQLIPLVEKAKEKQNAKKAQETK
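system = Proteasome-associated human UCH37 deubiquitinase | amount = 0.15 nM proteasome as dispensed | medium = pH 7.4 Tris-HCl (50 mM) with ovalbumin, ATP-MgCl2, DTT | incubation = 30 min preincubation with enzyme, 25 min cleavage at room temperature | detection = AMC fluorescence 355/460 nm | read-out basis = percent inhibition | controls = no-proteasome and no-compound wells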
Casp6 inh = blocks human caspase-6 cleavage activity; purified caspase-6, Z-VEID-R110 cleavage fluorescence; inhibition, % at 12.5 µM; actives 0.53% (n = 350,000); AID 686996;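 active means mean inhibition across replicates at least about 35%, with every replicate also reaching that limit, limit read from the data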;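 further: 0% = median of neutral control wells and 100% = no fluorescence left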
Target sequence (P55212 24-179 limits assumed): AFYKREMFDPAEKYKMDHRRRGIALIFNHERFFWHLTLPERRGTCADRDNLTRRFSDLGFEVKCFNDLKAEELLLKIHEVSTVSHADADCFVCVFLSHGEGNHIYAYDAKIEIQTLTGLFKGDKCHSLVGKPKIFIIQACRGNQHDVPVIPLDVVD
Target sequence (P55212 194-293 limits assumed): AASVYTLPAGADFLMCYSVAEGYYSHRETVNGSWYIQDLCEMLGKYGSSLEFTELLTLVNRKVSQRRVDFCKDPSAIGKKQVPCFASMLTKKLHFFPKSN
NSD2 HMT inh = inhibitors of human histone methyltransferase NSD2; O96028; NSD2 peptide methylation, AlphaScreen, 120 min; inhibition, % at 12.5 µM; actives 0.54% (n = 310,000); in the data active means inhibition above about 50%
LEDGF integ inh = blocks HIV-1 LEDGF/p75-dependent DNA integration | actives 0.64% (n = 370,000) | inhibition, % at 3.7 µM | TR-FRET IN-LEDGF/p75 DNA integration, Eu/Cy5;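 active means inhibition above the screen-wide mean plus 3 SD, cut at about 13% in these data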;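 further: signal is the Cy5 over europium emission ratio at 671 and 618 nm; 0% = plate median of compound wells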
Alpha artifact = interferes with AlphaScreen signal, flagging NSD2 false positives. AID 1053174. shares compounds with NSD2 HMT inh. actives 9.4% (n = 1,500). AlphaScreen artifact counterscreen, preloaded methylated H4 peptide. AC35, µM (titrated, usually from 10 µM), for inactives: top-dose activity change, negative = signal loss; call rule not given here
* = called active by the depositor; . = no result given. A selection: hits, their analogues and other compounds. The true share with any hit is near 1.3%.

SMILES | TDP2 inh | UCH37 inh | Casp6 inh | NSD2 HMT inh | LEDGF integ inh | Alpha artifact
COc1ccc(C=NNC(=O)CNC(=O)c2ccc(S(=O)(=O)N3CCOCC3)cc2)cc1OC | . | 6 | . | . | . | .
CC(=NNC(N)=O)c1c(F)cccc1F | . | 2 | . | . | . | .
C=CCN1C=C/C(=C\C=C(C#N)C#N)c2ccccc21 | -4 | 7 | 2 | 26 | -2 | .
CN1/C(=C\C=NNC(=O)c2ccccc2Br)C(C)(C)c2ccccc21 | . | -1 | . | . | . | .
O=C1/C(=C\c2ccc(-c3ccccc3Cl)o2)SC(=S)N1CC1CCCO1 (configuration not stated) | 8 | 12 | . | -4 | 2 | .
O=C(CSc1nc(-c2ccccc2)c(-c2ccccc2)o1)Nc1nnc(-c2ccccc2)s1 | -5 | -3 | . | 76* | -5 | 2%
Nc1nonc1-n1nnc(C(=O)NN=CC2CC=CCC2)c1CSc1ccccc1 (configuration not stated) | . | 5 | . | . | . | .
Cc1ccc(NC(=O)CN2C(=O)S/C(=C/c3ccc(-c4cc(C(=O)O)ccc4C)o3)C2=O)cc1C | 1 | -2 | . | 6 | 9 | .
CCN(CC)CCOc1ccc(C=NNc2nc3c([nH]2)c(=O)n(C)c(=O)n3C)cc1 | -3 | 5 | -9 | 51* | -1 | -4%
CC(=O)Nc1ccc(NCc2ccc(C)s2)cc1 | 5 | -1 | 5 | 56* | 4 | -3%
Cc1cc(/C=N/NC(=O)c2cccc(N(C)C)c2)c(C)n1-c1cc(C(=O)O)cc(C(=O)O)c1 | . | . | 35 | 55* | . | -4%
Cc1ccc(-c2cc(C(F)(F)F)n3nc(C(=O)N4CCN5CCCC5C4)cc3n2)cc1 (configuration not stated) | -8 | -25 | -2 | 75* | 0 | 0%
COCCCNC(=O)c1ccc2c3c(onc13)-c1ccccc1C2=O | . | 24* | . | 53* | . | -14%
CC(C(=O)Nc1ccc(O)cc1C(=O)O)N1C(=O)/C(=C\c2cccs2)SC1=S (configuration not stated) | -7 | 19 | 46* | 83* | 0 | -5%
O=C(N/N=C/C=C\c1ccco1)c1cccnc1 | -4 | . | . | 7 | 6 | .
COc1ccc(C(=O)Cc2nnc(C)s2)cc1 | -5 | 3 | . | 69* | 1 | 2%
CC1=CCC2C(=O)N(c3cccc(C(=O)N(C)C4CCCCC4)c3)C(=O)C2C1 (configuration not stated) | 2 | 2 | . | 89* | 0 | 1%
COC(=O)c1cc(NC(=O)Nc2cc(OC)ccc2OC)cc(C(=O)OC)c1 | 2 | 2 | . | 120* | -1 | 3%
Cc1cccc(OCC(=O)Nc2ncn[nH]2)c1C | -7 | . | -1 | 98* | -5 | -6%
Oc1ccc(N=Nc2c(O)ccc3ccccc23)cc1 | -12 | 11 | 3 | . | -1 | .
COc1cc(N(C)C)ccc1C=c1c2ccccc2n2c1cc(-c1ccccc1)[n+]2C | 10 | . | 61* | 85* | -1 | 1.5µM*
O=C1C(=O)C(Cl)=C(Cl)C(Cl)=C1Cl | . | . | . | 91* | . | -12%
Cc1cc(Cl)c(OCCOCCN2CCC(C)CC2)c(Br)c1 | 7 | 2 | . | 5 | 1 | .
O=c1cc(OCc2ccccc2)cc[nH]1 | 0 | 1 | 4 | 82* | 24* | 1%
Fc1ccc(N2CCN(c3ccc4c(C(F)(F)F)cc(C(F)(F)F)nc4n3)CC2)cc1 | -3 | 4 | . | 121* | -2 | -2%
SMILES | TDP2 inh | UCH37 inh | Casp6 inh | NSD2 HMT inh | LEDGF integ inh | Alpha artifact
Cc1c(NC(=S)NN=Cc2ccc(N(C)C)cc2)c(=O)n(-c2ccccc2)n1C | . | -73 | . | . | . | .
Cc1ccccc1NCC(=O)Nc1cc(S(=O)(=O)N2CCCCC2)ccc1C | 1 | 1 | -2 | 57* | 1 | -7%
N#CC(C#N)=Cc1cccn1-c1ccc(C(=O)O)cc1 | -10 | . | 71* | 100* | 6 | -8%
COc1cccc(C=NNC(=O)c2ccc(C)nc2)c1 | . | 4 | . | . | . | .
Cc1cc(C)n(-c2nc(NCC(C)O)c3c4c(sc3n2)COC(C)(C)C4)n1 (configuration not stated) | 5 | -199 | . | 81* | 0 | -7%
O=C(COc1ncnc2c(Cl)cc(Cl)cc12)N1CCCCC1 | 17 | -1 | -1 | 53* | -2 | -7%
COc1ccc(CN2C(=O)CSC2=NN=Cc2ccccc2)cc1 | . | 5 | . | . | . | .
Cc1c(C(=O)NC(C)C)oc2c1-c1[nH]ncc1CC2 | 5 | . | . | 55* | -2 | -5%
N#Cc1c2nc3ccccc3nc2n2cc(NC(=O)c3ccc(F)cc3)ccc12 | 3 | -5 | 7 | 73* | 9 | -4%
CCOC(=O)C1=C(C)N=c2sc(=C3C(=O)Nc4ccccc43)c(=O)n2C1c1ccc(C)cc1 (configuration not stated) | . | 6 | . | . | . | .
COc1ccc(C)cc1S(=O)(=O)Nc1ccccc1C | -7 | 6 | . | 69* | 9 | 1%
O=C(O)c1[nH]c2ccccc2c1C(c1cc(Cl)cc([N+](=O)[O-])c1O)c1c(C(=O)O)[nH]c2ccccc12 | 23 | 13 | 8 | 55* | 14* | -20%
Cn1cc2ccc(N)cc2n1 | -3 | -21 | 0 | 87* | -6 | 0%
O=C1C(Cl)=C(N2CCC(C(=O)O)CC2)C(=O)c2ccccc21 | . | 78* | . | 102* | . | 2%
Cc1ccccc1-c1noc(C23CC4CC(CC(C4)C2)C3)n1 | 5 | 4 | . | 63* | 1 | 6%
CC(C)N=c1scc(-c2cccs2)n1N=Cc1ccc(O)c(O)c1O | . | 11 | . | . | . | .
Cc1ccsc1C=NNC(=O)Cc1cccn1C | . | 5 | . | . | . | .
C=CCC1C=C(Cc2ccccc2)CC(CC=C)N1 (configuration not stated) | -6 | 4 | 3 | 54* | 2 | -4%
COc1ccccc1-c1nnc2sc(COc3ccc(Cl)cc3Cl)nn12 | 9 | -7 | . | -1 | -2 | .
CCOc1cc(C=NNC(=O)Cn2nc([N+](=O)[O-])cc2C)ccc1OCc1ccc(F)cc1 | . | 4 | . | . | . | .
O=C1Nc2c(Cl)cccc2C1=O | 8 | . | 37* | 126* | 0 | 4%
Cc1oc2ccc(OS(C)(=O)=O)cc2c1C(=O)OC(C)C | -10 | 0 | . | -11 | -6 | .
CCCCNC(=O)COC(=O)c1c2c(nc3ccccc13)/C(=C/c1cccs1)CC2 | 2 | -75 | . | -3 | 1 | .
Cc1ccc(S(=O)(=O)NN=C2CC(c3ccccc3)Oc3ccccc32)cc1 (configuration not stated) | . | 2 | . | . | . | .
CCCC(C)NC(=O)Cc1ccc(S(=O)(=O)N2CCOCC2)s1 (configuration not stated) | -3 | 3 | 1 | 2 | 1 | .
Cc1cc(=O)oc(C)c1C(=O)OCC(=O)c1ccccc1 | -4 | 0 | 3 | 54* | 1 | -5%
COc1cc(N)c(Cc2nccc3cc(OC)c(OC)cc23)cc1OC | 6 | 1 | 9 | 6 | 1 | .
Cc1[nH]c(=O)[nH]c(=O)c1C=NNC(=O)[C@@H](NC(=O)OC(C)(C)C)C(C)C | . | 1 | . | . | . | .
Br/C(C=NNc1ccc2nncn2n1)=C\c1ccccc1 | . | 5 | . | . | . | .
COc1ccc(NS(=O)(=O)c2cc(NC(=O)COc3ccccc3)ccc2N2CCOCC2)cc1 | -5 | 2 | -3 | 60* | -5 | -3%
